Assay results from publication PMC4979564 (JCI insight, 2016).

Legend:
recombinant bovine eNOS = recombinant bovine eNOS (Bos taurus, UniProt P29473); assay: Radioisotopic eNOS activity assay; assay type: biochemical; conditions: recombinant eNOS enzyme
Summary of the method: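 Recombinant bovine eNOS was incubated with test compound. Activity was taken as the rate of conversion of [3H]L-arginine to [3H]L-citrulline, using a radioisotopic NOS assay kit per supplier's instructions. L-NNA (100 μM) served as positive control. One-way ANOVA with Dunnett's test.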

iNOS = iNOS (Mus musculus, UniProt P29477); assay type: cell-based; conditions: for concentration range of concentration-dependent inhibition of iNOS activity: extracts of RAW 264.7 macrophages treated with LPS + γ-interferon
Summary of the method: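 RAW 264.7 mouse macrophages (100,000 cells/well) primed 24 h with LPS (50 ng/ml) plus γ-interferon (10 ng/ml) to induce iNOS. Test compound was then added for 1 h. Activity was read with a fluorimetric cell-associated NOS detection kit per supplier's protocol. Diphenylene iodonium (1 mM) served as positive control. One-way ANOVA with Dunnett's test against LPS+γ-interferon control.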

[1] = tested on: BDL-induced liver fibrosis; assay: Bile duct ligation; assay type: in vivo, mouse; conditions: for gene expression of fibrosis markers collagen-1, Tgfβ1, αSma, Timp1: wild-type mice with BDL; for progression of established BDL-induced liver fibrosis: treatment started on day 6 after BDL
anxiety-like behavior = assay: Elevated plus-maze test; assay type: in vivo, mouse
[2] = Plasma ALT and AST after 28-day chronic oral administration; assay type: in vivo, mouse; conditions: for plasma ALT / plasma AST: 28-day chronic oral
Summary of the method: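 Mice received test compound by daily oral gavage. Blood was collected at sacrifice, and serum ALT and AST were measured on an automated clinical chemistry analyzer.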

[3] = tested on: CCl4-induced liver fibrosis; assay: CCl4-induced liver fibrosis; assay type: in vivo, mouse; conditions: 3 mg/kg/d for 4 weeks with CCl4 twice weekly
CB2R = conditions: binding, CHO-K1 membranes
[4] = Liver microsomal stability assay; assay type: in vitro ADME; conditions: mouse, rat, or human liver microsomes, 1 hour at 37°C
CB1R [5] = molecular target: T1, CB1R (Mus musculus, UniProt P47746); assay: Brain CB1R occupancy by CB1R PET; assay type: in vivo; conditions: acute or chronic treatment, 3–30 mg/kg
T1 sequence (P47746 whole entry): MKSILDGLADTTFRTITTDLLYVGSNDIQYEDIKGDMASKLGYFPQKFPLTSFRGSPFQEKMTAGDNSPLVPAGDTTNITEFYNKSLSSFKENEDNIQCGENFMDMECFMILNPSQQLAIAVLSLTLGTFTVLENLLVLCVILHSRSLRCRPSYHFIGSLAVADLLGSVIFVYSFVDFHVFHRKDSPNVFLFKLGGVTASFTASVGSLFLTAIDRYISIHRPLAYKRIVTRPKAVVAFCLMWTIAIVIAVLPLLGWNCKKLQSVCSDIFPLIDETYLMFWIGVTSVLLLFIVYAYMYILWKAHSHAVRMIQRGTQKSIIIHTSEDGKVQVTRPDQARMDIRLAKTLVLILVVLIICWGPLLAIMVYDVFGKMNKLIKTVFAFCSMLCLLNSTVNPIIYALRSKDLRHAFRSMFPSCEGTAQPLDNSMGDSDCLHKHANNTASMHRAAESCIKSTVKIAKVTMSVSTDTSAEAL

[6] = Tissue distribution by LC-MS/MS after oral dosing; assay type: in vivo, mouse
[7] = 2-strain Ames test for in vitro genotoxicity; conditions: up to 125 μg/ml
CB1R [8] = molecular target: CB1R (Homo sapiens, UniProt P21554); assay: Safety screen; assay type: binding; conditions: 1 μM
Chain of CB1R (Homo sapiens, UniProt P21554) (P21554 whole entry): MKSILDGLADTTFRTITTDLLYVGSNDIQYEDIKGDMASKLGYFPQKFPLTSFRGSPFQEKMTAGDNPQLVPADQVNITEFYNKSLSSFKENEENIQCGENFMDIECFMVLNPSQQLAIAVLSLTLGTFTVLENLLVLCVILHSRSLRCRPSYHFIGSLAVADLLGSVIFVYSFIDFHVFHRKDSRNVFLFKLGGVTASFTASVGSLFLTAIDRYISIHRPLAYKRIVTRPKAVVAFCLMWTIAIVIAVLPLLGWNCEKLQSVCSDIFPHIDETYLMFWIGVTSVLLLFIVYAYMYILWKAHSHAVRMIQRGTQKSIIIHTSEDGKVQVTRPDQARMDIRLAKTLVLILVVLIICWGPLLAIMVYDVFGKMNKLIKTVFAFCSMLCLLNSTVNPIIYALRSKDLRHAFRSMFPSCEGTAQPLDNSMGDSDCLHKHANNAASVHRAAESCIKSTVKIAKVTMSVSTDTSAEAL

CB1R [9] = molecular target: T1, CB1R; assay: [35S]GTPγS-binding assay; assay type: biochemical; conditions: no agonist
[10] = Pharmacokinetics in Sprague-Dawley rats; assay type: in vivo, rat
κ opioid receptor = assay: Safety screen; assay type: binding; conditions: 1 μM
hERG = hERG (Homo sapiens, UniProt Q12809); assay: hERG K+ current inhibition; assay type: biochemical; conditions: read-out: IC50 for inhibition of the K+ current mediated by hERG; in vitro
Chain of hERG (Q12809 whole entry): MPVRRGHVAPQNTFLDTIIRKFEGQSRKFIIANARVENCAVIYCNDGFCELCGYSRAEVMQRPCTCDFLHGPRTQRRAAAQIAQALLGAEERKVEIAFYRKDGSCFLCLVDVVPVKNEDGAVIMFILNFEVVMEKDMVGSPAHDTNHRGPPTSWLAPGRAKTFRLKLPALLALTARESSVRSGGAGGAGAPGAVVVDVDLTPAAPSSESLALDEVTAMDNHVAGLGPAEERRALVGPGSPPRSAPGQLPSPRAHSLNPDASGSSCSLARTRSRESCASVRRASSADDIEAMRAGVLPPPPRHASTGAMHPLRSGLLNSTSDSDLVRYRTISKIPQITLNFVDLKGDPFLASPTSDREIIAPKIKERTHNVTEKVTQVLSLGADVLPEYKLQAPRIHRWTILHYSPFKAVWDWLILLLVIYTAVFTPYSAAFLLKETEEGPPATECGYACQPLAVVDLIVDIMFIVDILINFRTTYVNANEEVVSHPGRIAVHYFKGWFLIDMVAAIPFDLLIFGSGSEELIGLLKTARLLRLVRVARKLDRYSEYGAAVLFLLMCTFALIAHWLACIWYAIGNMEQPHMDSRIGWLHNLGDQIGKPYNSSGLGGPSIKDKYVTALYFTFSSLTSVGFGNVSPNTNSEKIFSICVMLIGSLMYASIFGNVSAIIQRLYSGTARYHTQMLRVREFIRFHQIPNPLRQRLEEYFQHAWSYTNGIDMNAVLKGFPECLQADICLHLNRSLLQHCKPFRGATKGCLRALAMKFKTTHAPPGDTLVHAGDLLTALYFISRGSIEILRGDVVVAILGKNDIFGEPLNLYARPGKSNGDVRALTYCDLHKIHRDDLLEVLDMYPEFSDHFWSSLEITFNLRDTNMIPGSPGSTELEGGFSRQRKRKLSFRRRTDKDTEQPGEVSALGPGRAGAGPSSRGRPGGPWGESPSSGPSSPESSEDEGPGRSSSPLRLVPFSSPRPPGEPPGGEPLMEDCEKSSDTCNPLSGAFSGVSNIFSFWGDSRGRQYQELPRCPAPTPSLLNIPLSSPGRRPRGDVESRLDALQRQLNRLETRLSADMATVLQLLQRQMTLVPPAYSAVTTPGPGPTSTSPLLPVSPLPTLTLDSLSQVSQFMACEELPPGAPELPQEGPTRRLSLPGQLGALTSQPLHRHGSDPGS

Pharmacokinetics in mice = assay type: in vivo, mouse; conditions: oral
CB1R [11] = molecular target: T1, CB1R; assay: Upper GI motility assay; assay type: in vivo
Caco-2 = Caco-2 permeability assay; assay type: in vitro ADME

In the case of `CC(=N)N` [acetamidine], the “effect on eNOS activity” value (recombinant bovine eNOS) is reported as “unaffected” and the “concentration range of concentration-dependent inhibition of iNOS activity” value (iNOS) is reported as 1 to 10 µM.
For `Cc1c(C(=O)NN2CCCCC2)nn(-c2ccc(Cl)cc2Cl)c1-c1ccc(Cl)cc1` [rimonabant, reference compound], the “effect on eNOS activity” value (recombinant bovine eNOS) was “Lack of effect”, the “BDL-induced increase in hepatic iNOS gene expression” value ([1]; 3 mg/kg/d oral) was “only partially reduced” and the “BDL-induced increase in hepatic iNOS protein (immunostaining)” value ([1]; 3 mg/kg/d oral) was “did not affect”. For the same molecule, the “BDL-induced increase in iNOS function (hepatic iNOS enzyme activity, protein nitrosylation)” value ([1]; 3 mg/kg/d oral) was “no significant effect”, the “gene expression of fibrosis markers collagen-1, Tgfβ1, αSma, Timp1” value ([1]; 3 mg/kg/d oral) was “significantly reduced” and the “inhibition of iNOS activity” value (iNOS; up to 100 μM) was “did not inhibit iNOS”. The “anxiety-like behavior in the elevated plus maze” value (anxiety-like behavior; 3 mg/kg) was “caused pronounced anxiety”.
For `CC(=N)NCc1cccc(CN)c1` [1400W, reference compound], the “progression of established BDL-induced liver fibrosis” value ([1]; 10 mg/kg daily) was “attenuated fibrosis to the same extent as rimonabant”.
With `C/C(N)=N\C(=N/S(=O)(=O)c1ccc(C(F)(F)F)cc1)N1C[C@H](c2ccccc2)C(c2ccc(Cl)cc2)=N1` [MRI-1867] the hepatotoxicity ([2]; 28-day chronic oral doses of 3 or 30 mg/kg) was “no hepatotoxicity”, the “plasma ALT” value ([2]; 3 mg/kg) was 31.8 ± 4.8 U/l and the “plasma AST” value ([2]; 3 mg/kg) was 44.0 ± 6.1 U/l. For the same molecule, the “plasma ALT” value ([2]; 30 mg/kg) was 26.2 ± 3.4 U/l, the “plasma AST” value ([2]; 30 mg/kg) was 36.2 ± 1.2 U/l and the “CCl4-induced fibrosis (Sirius red, Hyp content, fibrogenic gene expression, iNOS protein)” value [3] was “attenuated significantly more”. The “selectivity for CB1R over CB2R” value (CB2R) was > 500 fold, the compound remaining unmetabolized [4] was 46%–62% and the “displacement of a CB1R PET ligand in brain” value (CB1R [5]) was “failed to cause significant displacement”. For the same molecule, the “effect on eNOS activity” value (recombinant bovine eNOS) was “unaffected”, the “unbound drug concentrations in the brain” value ([6]; 10 times higher dose (30 mg/kg), acute or chronic oral, 1 hour after dose) was 0.9 to 1.2 nM and the “brain/plasma Cmax ratio” value ([6]; acute or 28-day chronic oral administration, 3 mg/kg) was ~ 3%. For the same molecule, the “brain concentration of unbound drug” value ([6]; acute or chronic oral dosing, 3 mg/kg, 1 hour after dose) was 0.2 to 0.3 nM, the “brain penetrance and brain CB1R occupancy in mdr1α−/− mice” value ([6]; mdr1α−/− mice) was “marked increase” and the “accumulation in the liver” value ([6]; oral dosing) was “accumulated highly in the liver”. For the same molecule, the Ames test genotoxicity [7] was “negative”, the “displacement at CB1R” value (CB1R [8]) was 93% and the “BDL-induced increase in hepatic iNOS gene expression” value ([1]; 3 mg/kg/d oral) was “completely prevented”. The “BDL-induced increase in hepatic iNOS protein (immunostaining)” value ([1]; 3 mg/kg/d oral) was “completely prevented”, the “BDL-induced increase in iNOS function (hepatic iNOS enzyme activity, protein nitrosylation)” value ([1]; 3 mg/kg/d oral) was “completely prevented” and the “macrophage infiltration, hepatocyte apoptosis and elevated Ccl2 after BDL” value ([1]; 3 mg/kg/d oral) was “more effectively suppressed”. The “BDL-induced fibrosis in cnr1−/− mice” value ([1]; cnr1−/− mice, 3 mg/kg/d oral) was “further attenuated”, the “progression of established BDL-induced liver fibrosis” value ([1]; 3 mg/kg/d oral) was “completely arrest the progression” and the “gene expression of fibrosis markers collagen-1, Tgfβ1, αSma, Timp1” value ([1]; 3 mg/kg/d oral) was “significantly reduced”. The BDL-induced ductular proliferation ([1]; wild-type mice, 3 mg/kg/d oral) was “attenuated significantly more effectively”, the “concentration range of concentration-dependent inhibition of iNOS activity” value (iNOS) was 1 to 10 µM and the “GTPγS binding in the absence of an agonist (inverse agonism)” value (CB1R [9]) was “concentration-dependent decreases in GTPγS binding”. For the same molecule, the “anxiety-like behavior in the elevated plus maze” value (anxiety-like behavior; doses up to 30 mg/kg) was “did not induce anxiety-like behavior”, the oral bioavailability ([10]; AUC oral gavage versus intravenous, 3 mg/kg, Sprague-Dawley rats) was 81% and the “Plasma t1/2” value ([10]; oral, rats) was ~ 4 hours. The “displacement at κ opioid receptor” value (κ opioid receptor) was 61%, the IC50 (hERG) was 5.1 µM and the “Plasma t1/2” value (Pharmacokinetics in mice) was ~ 4 hours. For the same molecule, the “reversal of inhibition of upper GI motility caused by CB1R agonist arachidonoyl 2-chloroethylamide” value (CB1R [11]; 10 mg/kg agonist) was “dose-dependently reversed”, the “upper GI motility (inverse agonism)” value (CB1R [11]; oral doses of 3–10 mg/kg, control mice, no effect in CBr1−/− mice) was “significantly increased upper GI motility” and the efflux ratio (Caco-2) was 2.5.
